pIC50: −log10 of the molar value. Calls of active or inactive are those of the source. The calls are words filed in the database; no cut-off is given here. Starred links: 1 amine or outer side, 2 acyl side, 3 side chain; linkers in the order of their positions; H or OH if unused. Non-standard residues stand in square brackets, D forms with d. Residues, ends and D or L forms follow the SMILES beside them. *: point of attachment. Ahppa(3S,4S) = O=C(C[C@H](O)[C@H](Cc1ccccc1)N[*:1])[*:2]; dNMeF = CN[C@H](Cc1ccccc1)C(=O)O; NMeQ = CN[C@@H](CCC(N)=O)C(=O)O; Cbz = O=C(OCc1ccccc1)*; Lac = C[C@H](O)C(=O)O
What was measured:
[1] = molecular target: T1, Cathepsin E (Homo sapiens, UniProt P14091); experiment: Inhibition of cathepsin E by fluorescence assay
T1 sequence (P14091 whole entry): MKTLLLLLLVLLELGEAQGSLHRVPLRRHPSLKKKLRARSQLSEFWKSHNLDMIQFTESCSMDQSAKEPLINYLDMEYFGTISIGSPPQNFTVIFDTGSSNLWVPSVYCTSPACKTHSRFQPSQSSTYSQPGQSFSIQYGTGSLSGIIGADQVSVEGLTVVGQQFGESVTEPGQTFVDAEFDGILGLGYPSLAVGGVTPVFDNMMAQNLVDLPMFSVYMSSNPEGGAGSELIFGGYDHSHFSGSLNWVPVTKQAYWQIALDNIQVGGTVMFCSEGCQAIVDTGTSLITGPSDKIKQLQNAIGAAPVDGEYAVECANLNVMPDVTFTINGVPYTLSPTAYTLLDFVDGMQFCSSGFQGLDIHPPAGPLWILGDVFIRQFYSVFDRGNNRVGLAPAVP

[2] = molecular target: Cathepsin D (Homo sapiens, UniProt P07339); experiment: Inhibition of cathepsin D by fluorescence assay
[3] = test system: Serum; experiment: Drug metabolism in mouse serum assessed as ester hydrolysis mediated formation of metabolites by HPLC-MS method; type: ADME, cell-free
How it was run: (§1)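 Compound (10 μL of 25 μg/mL) was incubated with 100 μL mouse serum at 37 °C for 0, 1, 2, 4, 8, 12 and 24 h. The reaction was quenched with EtOAc plus internal standard, shaken 5 min, centrifuged at 16000g, and the organic layer dried and taken up in MeOH. Parent and ester-hydrolysis acid were quantified by HPLC-MS MRM interpolation; n = 2.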

[4] = molecular target: Gamma-secretase (Homo sapiens) (UniProt Q96BI3+Q9NZ42+Q8WW43+P49768+Q92542+P49810); experiment: Inhibition of gamma secretase expressed in human H4 cells expressing BRI-C99 fusion protein assessed as C99 fragment accumulation fragment at 10 uM incubated for 16 hrs in by immunoblot; type: cell-based
How it was run: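 H4 cells overexpressing Bri-C99 (400000/well) were kept in Opti-MEM with 1% serum and treated 16 h with test compound (10 μM), LY411575 (100 nM) or BACE1 inhibitor IV (1 μM). Cells were lysed in TBS/1% Triton X-100 and run on a 12% bis-tris gel. Blots were probed with CT-20 antibody for furin-generated C99 and read on an infrared imager.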

[5] = test system: Brain; experiment: Drug concentration in CF1 mouse brain at 30 mg/kg, ip measured 3 hrs post dose by HPLC-MS method relative to compound plasma concentration; type: ADME, organism-based; parameters: dose 30 mg/kg, route intraperitoneal
How it was run: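 CF-1 mice, 8 weeks old, 25−35 g, given 30 mg/kg i.p. in 5% DMSO/15% Solutol HS 15/10% EtOH/65% water; killed 3 h post-dose. Cerebellum and cortex homogenized in acetonitrile (1:10 w:v) containing internal standard, then re-extracted. Plasma was taken by cardiac puncture into K-EDTA. Levels were measured by HPLC-MS (MRM, negative ionization) and interpolated from a calibration curve.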

[6] = molecular target: T2, Beta-secretase 1 (Homo sapiens, UniProt P56817); conditions: H4, at 10 µM
[7] = Drug metabolism in human H4 cells lysates assessed as ester hydrolysis mediated formation of metabolites by HPLC-MS method; type: ADME, cell-based, Lysate
How it was run: (§2)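 H4 whole-cell lysate was diluted to 1 mg/mL protein in 0.1 M phosphate buffer, pH 7.4. Parent and acid hydrolysis product were extracted with EtOAc with internal standard. Quantitation was by HPLC-MS MRM against a calibration curve; n = 2.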

[8] = molecular target: T2, Beta-secretase 1; experiment: Inhibition of BACE1 expressed in human H4 cells assessed as reduction in CTF levels at 10 uM incubated for 16 hrs by immunoblot; type: cell-based
[9] = molecular target: T2, Beta-secretase 1; experiment: Inhibition of BACE1 expressed in CHO 2B7 cells expressing wild type APP695 assessed as reduction in Abeta40/Abeta42 levels incubated for 16 hrs by sandwich ELISA; type: cell-based
[10] = test system: Nucleic Acid; experiment: Ratio of drug level in CF1 mouse brain to IC50 for inhibition of BACE1-mediated Abeta40/Abeta42 production in CHO 2B7 cells expressing wild type APP695; type: cell-based
How it was run: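 CF-1 mice (8 weeks, 25−35 g) received 30 mg/kg i.p. in 5% DMSO/15% Solutol HS 15/10% EtOH/65% water and were killed 3 h post-dose. Cerebellum and cortex were homogenized in acetonitrile (1:10 w:v) with internal standard and quantified by HPLC-MS (MRM, negative ion). The cellular reference was CHO 2B7 (APP695 wt): 16 h treatment, 1% DMSO, secreted Aβ40/Aβ42 sandwich ELISA.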

[11] = test system: Mus musculus; experiment: Reduction in […] in CF1 mouse at 30 mg/kg, ip measured 3 hrs post dose by sandwich ELISA; type: functional, organism-based; parameters: dose 30 mg/kg
[12] = test system: H4; experiment: Inhibition of Alpha secretase expressed in human H4 cells assessed as reduction in C83 levels at 10 uM incubated for 16 hrs by immunoblot; type: cell-based
How it was run: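 H4 cells (3 × 10⁵/well) adhered 4−6 h in DMEM/10% FCS at 37 °C, then were switched to serum-free Ultraculture containing compound at 10 μM final for 16 h. Cells were lysed in NP40/deoxycholate buffer, and protein was equalized by BCA. Lysates were run on 10−20% tricine gels and immunoblotted with antibody to the APP C-terminal 20 residues (1:2000); C99 and C83 were imaged on an infrared system.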

[13] = Stability in human H4 cells lysates by HPLC-MS method; type: ADME, cell-based, Lysate; how it was run: as §2
[14] = test system: Serum; experiment: Stability in mouse serum by HPLC-MS method; type: ADME, cell-free; how it was run: as §1
[15] = molecular target: T2, Beta-secretase 1; experiment: Inhibition of BACE1 by fluorescence assay

Chain of Cathepsin D (P07339 65-162 limits assumed): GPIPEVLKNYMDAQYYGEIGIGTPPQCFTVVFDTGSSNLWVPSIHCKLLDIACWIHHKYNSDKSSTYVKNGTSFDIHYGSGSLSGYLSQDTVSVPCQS
Chain of Cathepsin D (P07339 169-412 limits assumed): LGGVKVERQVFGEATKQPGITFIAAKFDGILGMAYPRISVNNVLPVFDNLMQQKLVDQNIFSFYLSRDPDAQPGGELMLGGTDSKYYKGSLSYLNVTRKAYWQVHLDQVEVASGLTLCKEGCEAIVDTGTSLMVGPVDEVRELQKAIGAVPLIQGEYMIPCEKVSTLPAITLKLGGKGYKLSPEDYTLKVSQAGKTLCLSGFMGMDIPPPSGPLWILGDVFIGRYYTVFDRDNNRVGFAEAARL
T2 sequence (P56817 whole entry): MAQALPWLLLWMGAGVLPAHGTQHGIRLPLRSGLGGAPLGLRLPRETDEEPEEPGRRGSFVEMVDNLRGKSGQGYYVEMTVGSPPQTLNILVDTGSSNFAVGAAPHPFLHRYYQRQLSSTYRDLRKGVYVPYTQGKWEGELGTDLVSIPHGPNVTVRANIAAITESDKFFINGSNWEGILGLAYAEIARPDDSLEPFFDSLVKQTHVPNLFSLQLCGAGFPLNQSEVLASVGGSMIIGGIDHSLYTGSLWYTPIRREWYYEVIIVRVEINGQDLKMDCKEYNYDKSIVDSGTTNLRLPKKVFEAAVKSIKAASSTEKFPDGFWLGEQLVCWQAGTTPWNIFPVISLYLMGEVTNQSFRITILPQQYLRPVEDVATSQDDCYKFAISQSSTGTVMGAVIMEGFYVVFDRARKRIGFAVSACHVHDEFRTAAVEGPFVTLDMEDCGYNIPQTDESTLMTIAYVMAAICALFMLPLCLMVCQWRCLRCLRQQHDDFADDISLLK

Row | Structure (SMILES) | pIC50 [1] | pIC50 [2] | inhibition [6] | further results
1 | COC(=O)[C@@H]1CCCN1C(=O)[C@@H](Cc1ccccc1)N(C)C(=O)[C@@H](C)NC(=O)[C@H](CC(C)C)NC(=O)C[C@H](O)[C@H](Cc1ccccc1)NC(=O)[C@H](CCC(N)=O)N(C)C(=O)[C@@H](NC(=O)[C@H](C)O)C(C)C | 5.84 | – | – | –
2 | COC(=O)[C@@H]1CCCN1C(=O)[C@@H](Cc1ccccc1)N(C)C(=O)[C@H](C)NC(=O)[C@H](CC(C)C)NC(=O)C[C@H](O)[C@H](Cc1ccccc1)NC(=O)[C@H](CCC(N)=O)N(C)C(=O)[C@@H](NC(=O)OC(C)(C)C)C(C)C | 8.72 | 9.90 | – | –
3 | COC(=O)[C@@H]1CCCN1C(=O)[C@@H](Cc1ccccc1)N(C)C(=O)[C@H](C)NC(=O)[C@H](CC(C)C)NC(=O)C[C@H](O)[C@H](Cc1ccccc1)NC(=O)[C@H](CCC(N)=O)N(C)C(=O)[C@@H](NC(=O)[C@H](C)O)C(C)C [listing 1 of 2 here] | 7.18 | – | – | –
4 | COC(=O)[C@@H]1CCCN1C(=O)[C@@H](Cc1ccccc1)N(C)C(=O)[C@H](C)NC(=O)[C@H](CC(C)C)NC(=O)C[C@H](O)[C@H](Cc1ccccc1)NC(=O)c1cc(C(=O)N[C@H](C)c2ccccc2)cc(N(C)S(C)(=O)=O)c1 | 7.44 | 8.23 | Active | Drug metabolism [3]: Active; inhibition [4]: inactive; Drug uptake [5]: 5.8%; Drug metabolism [7]: Active; inhibition [8]: Active; pIC50 [9]: 8.00; Ratio [10]: 20; Activity [11]: Active; inhibition [12]: inactive; Stability [13]: Stable; Stability [14]: Stable
5 | CC(C)C[C@H](NC(=O)C[C@H](O)[C@H](Cc1ccccc1)NC(=O)[C@H](CCC(N)=O)N(C)C(=O)[C@@H](NC(=O)[C@H](C)O)C(C)C)C(=O)N[C@@H](C)C(=O)N(C)[C@H](Cc1ccccc1)C(=O)NC(C)C | 7.28 | 6.60 | Active | pIC50 [15]: 6.78
6 | COC(=O)[C@@H]1CCCN1C(=O)[C@@H](Cc1ccccc1)N(C)C(=O)[C@H](C)NC(=O)[C@H](CC(C)C)NC(=O)C[C@H](O)[C@H](Cc1ccccc1)NC(=O)[C@H](CCC(N)=O)N(C)C(=O)[C@@H](NC(=O)[C@H](C)O)C(C)C [TASIAMIDE B] | 7.43 | – | – | –
7 | COC(=O)[C@@H]1CCCN1C(=O)[C@@H](Cc1ccccc1)N(C)C(=O)[C@H](C)NC(=O)[C@H](CC(C)C)NC(=O)C[C@H](O)[C@H](Cc1ccccc1)NC(=O)[C@H](CCC(N)=O)N(C)C(=O)[C@@H](NC(=O)[C@H](C)O)C(C)C [listing 2 of 2 here] | – | – | – | inhibition [4]: inactive
8 | CC(C)C[C@@H](C=O)NC(=O)[C@H](CC(C)C)NC(=O)[C@@H](NC(=O)OCc1ccccc1)C(C)C (Cbz-Val-Leu-Leu-aldehyde) | – | – | Active | –
9 | CC(C)C[C@H](NC(=O)C[C@H](O)[C@H](Cc1ccccc1)NC(=O)[C@H](CCC(N)=O)N(C)C(=O)[C@@H](NC(=O)[C@H](C)O)C(C)C)C(=O)N[C@@H](C)C(=O)N(C)[C@H](Cc1ccccc1)C(=O)O (H-[Lac]V[NMeQ][Ahppa(3S,4S)]LA[dNMeF]-OH) | 7.68 | 7.27 | Active | pIC50 [15]: 7.14
10 | COC(=O)[C@@H]1CCCN1C(=O)[C@@H](Cc1ccccc1)N(C)C(=O)[C@H](C)NC(=O)[C@H](CC(C)C)NC(=O)C[C@H](O)[C@H](Cc1ccccc1)NC(C)=O | 5.31 | 7.14 | – | –
